Measurements taken from paper PMC5508980 (Molecular nutrition & food research, 2017).

How the values were obtained:
[1] = molecular target: recombinant HDAC1 (Homo sapiens, UniProt Q13547); experiment: Recombinant HDAC activity assay; type: biochemical; conditions: for remaining activity at 50 µM: 2 h, read-out: % HDAC activity, Class I HDACs, 1; for % HDAC activity, Class I HDACs, 1: recombinant protein incubated with 50 µM compound, 2 hrs
[2] = molecular target: T1, recombinant HDAC8 (Homo sapiens, UniProt Q9BY41); experiment: Recombinant HDAC activity assay; type: biochemical; conditions: for remaining activity at 50 µM: 2 h, read-out: % HDAC activity, Class I HDACs, 8; for % HDAC activity, Class I HDACs, 8: recombinant protein incubated with 50 µM compound, 2 hrs
T1 sequence (Q9BY41 1-377): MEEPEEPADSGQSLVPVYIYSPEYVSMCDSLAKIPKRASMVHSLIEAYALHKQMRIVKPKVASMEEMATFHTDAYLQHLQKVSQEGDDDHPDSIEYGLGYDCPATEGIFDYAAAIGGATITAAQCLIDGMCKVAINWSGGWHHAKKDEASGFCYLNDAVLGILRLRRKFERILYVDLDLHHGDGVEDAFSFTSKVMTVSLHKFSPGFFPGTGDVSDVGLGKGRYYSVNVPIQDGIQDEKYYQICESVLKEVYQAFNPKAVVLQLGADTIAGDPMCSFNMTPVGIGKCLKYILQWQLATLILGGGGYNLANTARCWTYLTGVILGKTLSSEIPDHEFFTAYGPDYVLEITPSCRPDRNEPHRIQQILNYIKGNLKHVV

[3] = molecular target: recombinant HDAC2 (Homo sapiens, UniProt Q92769); experiment: Recombinant HDAC activity assay; type: biochemical; conditions: for remaining activity at 50 µM: 2 h, read-out: % HDAC activity, Class I HDACs, 2
[4] = tested on: Class I HDAC; experiment: HDAC activity assay, class I substrate, bovine heart tissue lysate; type: biochemical; conditions: 2 hours treatment
How it was run: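 Bovine heart lysate prepared in PBS pH 7.4 with 0.5% Triton X-100, 300 mM NaCl and protease/phosphatase inhibitors, then clarified; 30 µg protein/well in PBS. Test compound at semi-log increasing concentrations for 2 h, then class-specific AMC-acyl-lysine substrate (1 mM DMSO stock) for 2 h at 37 °C.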

[5] = molecular target: T2, recombinant HDAC7 (Homo sapiens, UniProt Q8WUI4); experiment: Recombinant HDAC activity assay; type: biochemical; conditions: recombinant protein incubated with 50 µM compound, 2 hrs
T2 sequence (Q8WUI4 1-952): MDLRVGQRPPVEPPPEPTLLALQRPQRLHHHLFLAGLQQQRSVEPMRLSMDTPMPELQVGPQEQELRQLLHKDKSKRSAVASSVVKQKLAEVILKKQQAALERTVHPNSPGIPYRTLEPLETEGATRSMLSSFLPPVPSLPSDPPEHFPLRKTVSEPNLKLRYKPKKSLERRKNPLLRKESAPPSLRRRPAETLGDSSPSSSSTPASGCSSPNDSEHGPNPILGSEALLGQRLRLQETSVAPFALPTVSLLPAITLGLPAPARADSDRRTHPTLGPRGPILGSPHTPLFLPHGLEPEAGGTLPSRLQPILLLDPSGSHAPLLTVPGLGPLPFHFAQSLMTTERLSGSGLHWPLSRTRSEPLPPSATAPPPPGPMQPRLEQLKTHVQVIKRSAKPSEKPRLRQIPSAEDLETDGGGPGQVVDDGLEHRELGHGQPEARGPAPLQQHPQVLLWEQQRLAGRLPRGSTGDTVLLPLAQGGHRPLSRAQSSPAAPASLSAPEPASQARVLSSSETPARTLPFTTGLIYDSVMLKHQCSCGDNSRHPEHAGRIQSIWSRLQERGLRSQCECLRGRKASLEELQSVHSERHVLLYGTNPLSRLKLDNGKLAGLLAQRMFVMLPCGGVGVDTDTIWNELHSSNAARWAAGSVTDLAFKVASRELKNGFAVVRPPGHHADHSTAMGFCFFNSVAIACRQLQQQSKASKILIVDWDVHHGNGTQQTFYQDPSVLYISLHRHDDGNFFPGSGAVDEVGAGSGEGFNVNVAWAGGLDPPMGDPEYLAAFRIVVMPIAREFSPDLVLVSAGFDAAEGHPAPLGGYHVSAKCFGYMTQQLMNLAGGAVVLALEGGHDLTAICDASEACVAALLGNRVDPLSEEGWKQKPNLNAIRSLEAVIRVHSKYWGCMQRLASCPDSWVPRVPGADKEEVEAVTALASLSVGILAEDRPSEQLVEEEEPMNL

[6] = molecular target: recombinant HDAC3 (Homo sapiens, UniProt O15379); experiment: Recombinant HDAC activity assay; type: biochemical; conditions: for remaining activity at 50 µM: 2 h, read-out: % HDAC activity, Class I HDACs, 3; for % HDAC activity, Class I HDACs, 3: recombinant protein incubated with 50 µM compound, 2 hrs
[7] = molecular target: T3, recombinant HDAC10 (Homo sapiens, UniProt Q969S8); experiment: Recombinant HDAC activity assay; type: biochemical; conditions: for % HDAC activity, Class IIb HDACs, 10: recombinant protein incubated with 50 µM compound, 2 hrs; for remaining activity at 50 µM: 2 h, read-out: % HDAC activity, Class IIb HDACs, 10
T3 sequence (Q969S8 1-669): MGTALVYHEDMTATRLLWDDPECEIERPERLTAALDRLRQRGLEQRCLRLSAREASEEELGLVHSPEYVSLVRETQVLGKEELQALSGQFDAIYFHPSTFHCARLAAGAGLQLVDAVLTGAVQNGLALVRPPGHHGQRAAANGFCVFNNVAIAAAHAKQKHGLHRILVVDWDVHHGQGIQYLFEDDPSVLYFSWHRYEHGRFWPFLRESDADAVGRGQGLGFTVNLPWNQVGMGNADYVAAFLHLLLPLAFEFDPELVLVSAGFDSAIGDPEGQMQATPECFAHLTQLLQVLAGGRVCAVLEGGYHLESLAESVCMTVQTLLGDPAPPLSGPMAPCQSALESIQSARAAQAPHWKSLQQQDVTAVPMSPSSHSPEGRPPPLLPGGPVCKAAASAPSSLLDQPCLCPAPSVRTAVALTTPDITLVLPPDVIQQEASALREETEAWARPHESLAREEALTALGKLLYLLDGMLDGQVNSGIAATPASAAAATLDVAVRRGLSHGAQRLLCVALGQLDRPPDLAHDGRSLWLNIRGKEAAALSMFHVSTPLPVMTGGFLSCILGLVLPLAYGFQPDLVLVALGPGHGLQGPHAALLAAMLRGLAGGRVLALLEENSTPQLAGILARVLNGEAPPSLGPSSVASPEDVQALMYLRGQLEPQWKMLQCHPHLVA

[8] = molecular target: recombinant HDAC4 (Homo sapiens, UniProt P56524); experiment: Recombinant HDAC activity assay; type: biochemical; conditions: recombinant protein incubated with 50 µM compound, 2 hrs
[9] = molecular target: recombinant HDAC9 (Homo sapiens, UniProt Q9UKV0); experiment: Recombinant HDAC activity assay; type: biochemical; conditions: for remaining activity at 50 µM: 2 h, read-out: % HDAC activity, Class IIa HDACs, 9
[10] = tested on: H9c2 cells; experiment: Acetyl-H3K9/14 immunoblot of whole cell extract; type: cell-based, rat; conditions: H9c2 myocytes, 50 µM, 2 hours
How it was run: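 H9c2 cells were grown in DMEM with 10% FBS and treated at 90% confluence for 2 h with test compound or DMSO, with TSA as positive control. Washed in ice-cold PBS, lysed in PBS pH 7.4 with 0.5% Triton X-100 and 300 mM NaCl plus inhibitors, sonicated and clarified. SDS-PAGE, nitrocellulose, acetyl-H3K9/14 and total H3 antibodies, chemiluminescence; densitometry; ANOVA with Tukey.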

[11] = molecular target: recombinant HDAC5 (Homo sapiens, UniProt Q9UQL6); experiment: Recombinant HDAC activity assay; type: biochemical; conditions: for remaining activity at 50 µM: 2 h, read-out: % HDAC activity, Class IIa HDACs, 5
[12] = tested on: HDAC activity in bovine cardiac tissue; experiment: Natural product library screen with class-selective HDAC substrates; type: biochemical; conditions: 2 hours treatment
How it was run: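 The screen covered 131 natural compounds against bovine cardiac tissue lysate at 30 µg protein/well in PBS (pH 7.4 lysis buffer with Triton X-100 and NaCl). Test compound for 2 h, then separate class I, IIa or IIb fluorogenic acyl-lysine-AMC substrates for 2 h at 37 °C. Developer (Triton X-100, 3 µM TSA, 0.75 mg/ml trypsin) for 20 min; fluorescence read at 360/460 nm.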

[13] = molecular target: T4, recombinant HDAC6 (Homo sapiens, UniProt Q9UBN7); experiment: Recombinant HDAC activity assay; type: biochemical; conditions: recombinant protein incubated with 50 µM compound, 2 hrs
T4 sequence (Q9UBN7 1-1215): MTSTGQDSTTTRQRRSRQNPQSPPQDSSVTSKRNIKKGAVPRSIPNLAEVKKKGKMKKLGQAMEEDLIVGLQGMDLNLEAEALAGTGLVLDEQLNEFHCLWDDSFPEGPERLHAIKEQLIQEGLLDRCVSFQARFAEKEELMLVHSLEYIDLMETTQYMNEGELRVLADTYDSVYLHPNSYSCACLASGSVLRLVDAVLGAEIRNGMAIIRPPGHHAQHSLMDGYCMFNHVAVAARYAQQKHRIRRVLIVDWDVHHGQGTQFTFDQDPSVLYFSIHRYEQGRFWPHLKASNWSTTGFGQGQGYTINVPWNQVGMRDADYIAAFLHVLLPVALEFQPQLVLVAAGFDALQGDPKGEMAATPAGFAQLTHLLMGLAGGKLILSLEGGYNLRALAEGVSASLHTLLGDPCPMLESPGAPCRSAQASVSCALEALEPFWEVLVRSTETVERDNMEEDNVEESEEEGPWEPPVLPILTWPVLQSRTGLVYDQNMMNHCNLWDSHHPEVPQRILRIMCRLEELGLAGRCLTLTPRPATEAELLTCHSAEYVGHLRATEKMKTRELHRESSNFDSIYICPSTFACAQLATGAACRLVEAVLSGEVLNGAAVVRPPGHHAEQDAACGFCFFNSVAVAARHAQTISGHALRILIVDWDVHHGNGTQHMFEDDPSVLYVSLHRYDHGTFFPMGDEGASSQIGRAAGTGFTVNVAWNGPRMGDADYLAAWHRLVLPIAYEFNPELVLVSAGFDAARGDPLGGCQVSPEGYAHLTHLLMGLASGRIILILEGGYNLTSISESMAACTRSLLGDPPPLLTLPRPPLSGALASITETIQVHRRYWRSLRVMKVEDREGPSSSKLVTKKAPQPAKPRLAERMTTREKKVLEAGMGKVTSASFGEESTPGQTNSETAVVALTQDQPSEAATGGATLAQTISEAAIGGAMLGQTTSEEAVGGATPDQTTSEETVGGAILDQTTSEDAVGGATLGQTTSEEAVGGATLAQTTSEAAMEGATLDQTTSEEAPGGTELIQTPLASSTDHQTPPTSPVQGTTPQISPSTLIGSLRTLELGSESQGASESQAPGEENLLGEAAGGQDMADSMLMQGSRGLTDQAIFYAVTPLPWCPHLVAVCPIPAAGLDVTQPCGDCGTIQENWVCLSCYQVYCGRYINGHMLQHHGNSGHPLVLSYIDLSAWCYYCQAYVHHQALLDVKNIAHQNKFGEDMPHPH

[14] = recombinant protein incubated with 50 µM compound, 2 hrs

recombinant HDAC9, sequence (Q9UKV0 whole entry): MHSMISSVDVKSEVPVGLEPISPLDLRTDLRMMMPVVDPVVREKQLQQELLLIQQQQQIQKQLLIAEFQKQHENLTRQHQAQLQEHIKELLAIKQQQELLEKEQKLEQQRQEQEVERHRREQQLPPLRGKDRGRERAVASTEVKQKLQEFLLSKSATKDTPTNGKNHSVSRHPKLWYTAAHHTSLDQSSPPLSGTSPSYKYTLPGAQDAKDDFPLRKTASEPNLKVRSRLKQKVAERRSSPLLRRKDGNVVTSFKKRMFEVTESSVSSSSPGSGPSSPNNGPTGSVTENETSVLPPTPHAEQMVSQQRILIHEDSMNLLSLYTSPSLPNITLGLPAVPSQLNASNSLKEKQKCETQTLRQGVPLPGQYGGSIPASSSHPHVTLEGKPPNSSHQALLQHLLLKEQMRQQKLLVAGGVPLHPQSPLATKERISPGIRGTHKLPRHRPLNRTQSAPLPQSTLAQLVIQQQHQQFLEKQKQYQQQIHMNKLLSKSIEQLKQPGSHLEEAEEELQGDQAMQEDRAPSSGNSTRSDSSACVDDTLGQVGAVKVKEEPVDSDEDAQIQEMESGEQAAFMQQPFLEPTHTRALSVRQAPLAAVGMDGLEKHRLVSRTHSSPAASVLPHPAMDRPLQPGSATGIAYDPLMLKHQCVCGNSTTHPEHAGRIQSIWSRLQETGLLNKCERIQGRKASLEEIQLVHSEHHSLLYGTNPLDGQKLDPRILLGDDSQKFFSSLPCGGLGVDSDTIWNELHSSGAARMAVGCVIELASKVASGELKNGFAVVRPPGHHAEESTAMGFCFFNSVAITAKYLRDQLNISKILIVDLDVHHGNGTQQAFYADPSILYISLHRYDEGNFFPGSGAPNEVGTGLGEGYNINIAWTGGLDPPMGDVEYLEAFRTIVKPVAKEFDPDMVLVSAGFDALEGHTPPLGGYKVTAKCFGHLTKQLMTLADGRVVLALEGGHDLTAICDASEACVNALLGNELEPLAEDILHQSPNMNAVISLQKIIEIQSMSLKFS
recombinant HDAC1, sequence (Q13547 whole entry): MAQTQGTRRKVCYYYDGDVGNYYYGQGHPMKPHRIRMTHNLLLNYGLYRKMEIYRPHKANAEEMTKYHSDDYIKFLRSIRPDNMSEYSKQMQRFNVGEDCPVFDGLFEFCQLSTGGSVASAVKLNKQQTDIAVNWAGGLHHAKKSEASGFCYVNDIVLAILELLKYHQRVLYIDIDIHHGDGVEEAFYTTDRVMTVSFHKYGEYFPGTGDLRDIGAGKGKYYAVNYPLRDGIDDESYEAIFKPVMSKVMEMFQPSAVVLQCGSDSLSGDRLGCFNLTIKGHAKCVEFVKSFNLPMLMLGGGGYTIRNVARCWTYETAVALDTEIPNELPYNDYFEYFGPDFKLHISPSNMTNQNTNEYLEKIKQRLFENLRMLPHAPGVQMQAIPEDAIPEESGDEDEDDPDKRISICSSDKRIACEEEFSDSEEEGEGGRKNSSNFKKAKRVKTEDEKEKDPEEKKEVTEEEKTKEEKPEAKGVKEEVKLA
recombinant HDAC5, sequence (Q9UQL6 whole entry): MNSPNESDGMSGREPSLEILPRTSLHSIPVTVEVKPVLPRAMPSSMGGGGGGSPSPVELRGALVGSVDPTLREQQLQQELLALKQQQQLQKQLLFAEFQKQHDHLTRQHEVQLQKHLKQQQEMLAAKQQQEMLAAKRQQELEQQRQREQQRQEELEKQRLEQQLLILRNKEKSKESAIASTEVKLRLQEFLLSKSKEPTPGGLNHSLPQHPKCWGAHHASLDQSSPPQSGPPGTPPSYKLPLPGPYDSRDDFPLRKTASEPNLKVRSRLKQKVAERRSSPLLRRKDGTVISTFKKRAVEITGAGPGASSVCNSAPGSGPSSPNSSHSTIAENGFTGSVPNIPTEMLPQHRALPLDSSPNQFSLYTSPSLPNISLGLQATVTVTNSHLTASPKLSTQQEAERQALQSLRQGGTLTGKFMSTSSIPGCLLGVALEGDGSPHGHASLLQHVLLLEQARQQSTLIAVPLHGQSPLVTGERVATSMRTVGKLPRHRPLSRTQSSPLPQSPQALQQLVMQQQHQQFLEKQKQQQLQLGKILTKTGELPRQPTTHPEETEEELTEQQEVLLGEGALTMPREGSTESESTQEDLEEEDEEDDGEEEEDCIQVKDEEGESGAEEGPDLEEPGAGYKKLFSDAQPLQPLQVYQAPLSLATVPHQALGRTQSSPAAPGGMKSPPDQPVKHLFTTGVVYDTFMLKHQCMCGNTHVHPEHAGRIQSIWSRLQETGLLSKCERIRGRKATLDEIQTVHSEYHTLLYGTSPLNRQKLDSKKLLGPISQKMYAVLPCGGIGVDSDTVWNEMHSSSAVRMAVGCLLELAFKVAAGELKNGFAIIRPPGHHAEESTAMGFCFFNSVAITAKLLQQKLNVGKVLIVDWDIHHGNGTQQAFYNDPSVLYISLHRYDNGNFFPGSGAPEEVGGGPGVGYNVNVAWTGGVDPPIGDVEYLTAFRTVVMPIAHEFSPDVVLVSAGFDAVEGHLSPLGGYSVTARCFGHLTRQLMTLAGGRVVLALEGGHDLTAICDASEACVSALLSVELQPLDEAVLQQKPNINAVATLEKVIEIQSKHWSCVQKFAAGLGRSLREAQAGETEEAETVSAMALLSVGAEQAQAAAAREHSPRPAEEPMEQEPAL
recombinant HDAC3, sequence (O15379 whole entry): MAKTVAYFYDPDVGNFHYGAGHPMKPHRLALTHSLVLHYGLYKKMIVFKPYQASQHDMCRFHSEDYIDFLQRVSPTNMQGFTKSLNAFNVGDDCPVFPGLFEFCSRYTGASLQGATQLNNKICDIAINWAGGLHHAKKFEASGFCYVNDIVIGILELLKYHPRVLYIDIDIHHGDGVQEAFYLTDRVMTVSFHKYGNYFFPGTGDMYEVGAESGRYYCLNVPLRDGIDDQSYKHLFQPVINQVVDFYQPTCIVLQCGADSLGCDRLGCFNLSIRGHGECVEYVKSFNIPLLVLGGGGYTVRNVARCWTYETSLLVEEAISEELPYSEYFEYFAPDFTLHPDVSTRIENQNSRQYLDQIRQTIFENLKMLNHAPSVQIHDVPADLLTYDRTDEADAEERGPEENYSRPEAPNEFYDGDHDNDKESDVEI
recombinant HDAC3, sequence (Q9Y618 395-489 partner limits assumed): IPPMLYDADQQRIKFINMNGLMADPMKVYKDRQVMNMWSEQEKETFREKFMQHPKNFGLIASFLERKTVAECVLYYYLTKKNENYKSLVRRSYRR
recombinant HDAC2, sequence (Q92769 whole entry): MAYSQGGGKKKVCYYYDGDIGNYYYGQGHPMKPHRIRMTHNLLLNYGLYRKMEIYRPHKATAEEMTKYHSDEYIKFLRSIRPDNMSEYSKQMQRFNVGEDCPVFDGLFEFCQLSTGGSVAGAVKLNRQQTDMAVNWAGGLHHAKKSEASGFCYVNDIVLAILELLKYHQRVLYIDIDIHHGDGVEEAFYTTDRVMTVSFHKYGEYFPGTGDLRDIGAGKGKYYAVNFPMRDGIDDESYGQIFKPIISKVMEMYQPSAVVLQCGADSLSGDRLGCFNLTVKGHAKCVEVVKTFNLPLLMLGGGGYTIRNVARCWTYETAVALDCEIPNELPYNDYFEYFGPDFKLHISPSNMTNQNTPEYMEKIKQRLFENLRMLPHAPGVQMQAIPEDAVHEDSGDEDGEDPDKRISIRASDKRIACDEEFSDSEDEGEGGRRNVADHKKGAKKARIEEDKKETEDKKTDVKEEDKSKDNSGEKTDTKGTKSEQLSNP
recombinant HDAC4, sequence (P56524 whole entry): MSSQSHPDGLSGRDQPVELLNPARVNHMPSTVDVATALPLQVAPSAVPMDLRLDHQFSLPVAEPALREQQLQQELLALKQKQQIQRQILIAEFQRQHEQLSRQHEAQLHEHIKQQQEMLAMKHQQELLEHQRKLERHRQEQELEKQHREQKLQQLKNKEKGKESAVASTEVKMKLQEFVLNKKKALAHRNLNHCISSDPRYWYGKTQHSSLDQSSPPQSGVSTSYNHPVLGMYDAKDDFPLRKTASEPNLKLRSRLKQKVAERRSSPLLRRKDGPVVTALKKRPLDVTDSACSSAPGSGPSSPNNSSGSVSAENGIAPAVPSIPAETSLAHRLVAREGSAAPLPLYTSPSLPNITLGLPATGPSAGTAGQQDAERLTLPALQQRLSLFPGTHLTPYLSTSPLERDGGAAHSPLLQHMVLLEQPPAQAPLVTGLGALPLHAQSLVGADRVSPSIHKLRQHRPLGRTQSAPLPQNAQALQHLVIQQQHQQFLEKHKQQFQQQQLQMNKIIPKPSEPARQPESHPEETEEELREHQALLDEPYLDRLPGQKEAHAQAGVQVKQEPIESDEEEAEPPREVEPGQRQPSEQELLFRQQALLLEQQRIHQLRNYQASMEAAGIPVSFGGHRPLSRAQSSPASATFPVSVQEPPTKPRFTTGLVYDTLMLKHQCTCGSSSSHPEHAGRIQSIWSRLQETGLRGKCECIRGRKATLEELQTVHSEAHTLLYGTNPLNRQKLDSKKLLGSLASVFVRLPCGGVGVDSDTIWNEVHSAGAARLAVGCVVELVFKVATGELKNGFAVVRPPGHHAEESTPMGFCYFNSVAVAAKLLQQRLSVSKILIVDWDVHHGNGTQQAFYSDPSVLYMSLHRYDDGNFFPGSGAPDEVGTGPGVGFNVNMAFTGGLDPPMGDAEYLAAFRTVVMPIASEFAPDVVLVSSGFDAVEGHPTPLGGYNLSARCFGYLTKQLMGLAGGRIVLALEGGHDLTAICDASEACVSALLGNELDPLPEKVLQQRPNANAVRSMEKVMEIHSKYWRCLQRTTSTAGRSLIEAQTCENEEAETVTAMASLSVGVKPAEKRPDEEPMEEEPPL

Compound: O=c1cc(-c2ccc(O)cc2)oc2cc(O)cc(O)c12 [Apigenin]
- remaining activity at 50 µM [1]: 76.4%
- remaining activity at 50 µM [2]: 76.5%
- remaining activity at 50 µM [3]: 90.4%
- class I HDAC activity, effect in words [4]: only inhibit class I HDAC activity
- % HDAC activity, Class IIa HDACs, 7 [5]: -
- remaining activity at 50 µM [6]: 72.7%

Compound: O=C(O[C@@H]1Cc2c(O)cc(O)cc2O[C@@H]1c1cc(O)c(O)c(O)c1)c1cc(O)c(O)c(O)c1 [EGCG, epigallocatechin gallate]
- % HDAC activity, Class IIb HDACs, 10 [7]: 91.2%
- % HDAC activity, Class I HDACs, 8 [2]: 89.1%
- % HDAC activity, Class IIa HDACs, 4 [8]: 82.5%
- % HDAC activity, Class IIa HDACs, 7 [5]: -

Compound: Cc1cc2c(C(C)C)c(O)c(O)c(C=O)c2c(O)c1-c1c(C)cc2c(C(C)C)c(O)c(O)c(C=O)c2c1O [Gossypol]
- remaining activity at 50 µM [7]: 42.6%
- remaining activity at 50 µM [1]: 42.6%
- remaining activity at 50 µM [2]: 40.7%
- remaining activity at 50 µM [3]: 15.1%
- remaining activity at 50 µM [9]: 44.5%
- % HDAC activity, Class IIa HDACs, 7 [5]: -
- acetylation of histone 3 on lysine 9/14 (Ac-H3 K9/14) via immunoblot [10]: increased
- remaining activity at 50 µM [11]: 51.5%
- catalytic HDAC activity across class I, IIa and IIb substrates, effect in words [12]: dose-dependent pan-HDAC inhibition
- remaining activity at 50 µM [6]: 42.1%

Compound: O=c1cc(-c2ccc(O)c(O)c2)oc2cc(O)cc(O)c12 [Luteolin]
- remaining activity at 50 µM [7]: 55.9%
- remaining activity at 50 µM [1]: 60.7%
- remaining activity at 50 µM [2]: 52.8%
- remaining activity at 50 µM [3]: 49.5%
- remaining activity at 50 µM [9]: 52.3%
- % HDAC activity, Class IIa HDACs, 7 [5]: -
- remaining activity at 50 µM [11]: 59.5%
- catalytic HDAC activity across class I, IIa and IIb substrates, effect in words [12]: dose-dependent pan-HDAC inhibition
- remaining activity at 50 µM [6]: 51.4%

Compound: Nc1ccccc1NC(=O)c1ccc(CNc2nccc(-c3cccnc3)n2)cc1 [MGCD, MGCD0103, reference compound]
- class I HDAC activity, effect in words [4]: only inhibited class I HDAC activity

Compound: COc1cc2c(cc1OC)-c1cc3ccc(OC)c(OC)c3c[n+]1CC2 [Palmatine]
- % HDAC activity, Class I HDACs, 1 [1]: 44.8%
- % HDAC activity, Class I HDACs, 8 [2]: 40.9%
- % HDAC activity, Class I HDACs, 2 [3, 14]: 17.5%
- class I HDAC activity, effect in words [4]: only inhibit class I HDAC activity
- % HDAC activity, Class IIa HDACs, 7 [5]: -
- % HDAC activity, Class I HDACs, 3 [6]: 47.1%

Compound: Myricitrin
- % HDAC activity, Class IIb HDACs, 6 [13]: 87.2%
- % HDAC activity, Class IIb HDACs, 10 [7]: 67.0%
- % HDAC activity, Class I HDACs, 1 [1]: 75.1%
- % HDAC activity, Class I HDACs, 8 [2]: 65.4%
- % HDAC activity, Class IIa HDACs, 4 [8]: 93.5%
- % HDAC activity, Class IIa HDACs, 9 [9, 14]: 69.3%
- % HDAC activity, Class IIa HDACs, 7 [5]: -
- % HDAC activity, Class IIa HDACs, 5 [11, 14]: 68.3%
- % HDAC activity, Class I HDACs, 3 [6]: 67.7%
